What all share (assay type): functional
The subject of one assay is Staphylococcus aureus. The assay is described as follows: Antibacterial activity against Staphylococcus aureus ATCC 25923 after 24 hrs by broth dilution method. Conditions: ATCC 25923, 24 h. In outline:
(§1)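 Nutrient broth containing logarithmic twofold serial dilutions of compound, inoculated with about 5 × 10⁵ CFU/mL of actively dividing bacteria, incubated 24 h at 37 °C. Growth was read visually and spectrophotometrically. MIC was the lowest concentration (highest dilution) that arrested growth. Ciprofloxacin served as standard.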

In a further assay the test system is Klebsiella pneumoniae. The assay can be described thus: Antibacterial activity against Klebsiella pneumoniae after 24 hrs by broth dilution method. In short, it runs like this: as §1
(In broth dilution the organism is exposed to a series of concentrations in liquid medium.)

Assay [1] concerns Mycobacterium tuberculosis. The assay is described as follows: Antitubercular activity against Mycobacterium tuberculosis H37Rv after 7 days by resazurin microtiter assay. Conditions: 168 h. (Resazurin is reduced to fluorescent resorufin, in cell work by metabolically active cells.)
A further assay relates to Candida albicans. The assay is described as follows: Antifungal activity against Candida albicans after 48 hrs by […].
A further assay relates to Pseudomonas aeruginosa. The assay can be described thus: Antibacterial activity against Pseudomonas aeruginosa ATCC 27853 after 24 hrs by broth dilution method. Conditions: ATCC 27853, 24 h. In short, it runs like this: as §1
In a further assay the test system is Escherichia coli. The assay can be described thus: Antibacterial activity against Escherichia coli ATCC 25922 after 24 hrs by broth dilution method. Conditions: ATCC 25922, 24 h. In short, it runs like this: as §1

Values after ≈ are worked out from the molar mass of the structure shown.

Take `Oc1ccccc1-c1nnc(-c2cc(Br)c(Br)[nH]2)o1`: the MIC with Staphylococcus aureus is 1.56 µg/mL (≈ 4.05 µM); in the assay on Klebsiella pneumoniae it was 100 µg/mL (≈ 260 µM); in assay [1] it was 36.5 µg/mL (≈ 94.8 µM); with Candida albicans, 6.25 µg/mL (≈ 16.2 µM); in the assay on Pseudomonas aeruginosa it was 12.5 µg/mL (≈ 32.5 µM); against Escherichia coli it was 3.12 µg/mL (≈ 8.12 µM).
On to `Brc1cc(-c2nnc(/C=C/c3ccccc3)o2)[nH]c1Br`, for which the MIC in the assay with Staphylococcus aureus was 3.12 µg/mL (≈ 7.91 µM); with Klebsiella pneumoniae, 100 µg/mL (≈ 253 µM); in assay [1] it was 78.5 µg/mL (≈ 199 µM); with Candida albicans, 12.5 µg/mL (≈ 31.6 µM); with Pseudomonas aeruginosa it was 6.25 µg/mL (≈ 15.8 µM); against Escherichia coli it was 12.5 µg/mL (≈ 31.6 µM).
Regarding `Oc1ccc(-c2nnc(-c3cc(Br)c(Br)[nH]3)o2)cc1`, the MIC against Staphylococcus aureus turned out to be 12.5 µg/mL (≈ 32.5 µM); with Klebsiella pneumoniae, 100 µg/mL (≈ 260 µM); in assay [1], 25 µg/mL (≈ 64.9 µM); in the assay on Candida albicans, 12.5 µg/mL (≈ 32.5 µM); against Pseudomonas aeruginosa, 6.25 µg/mL (≈ 16.2 µM); against Escherichia coli, 12.5 µg/mL (≈ 32.5 µM).
On to `Fc1ccc(Cl)c(-c2nnc(-c3cc(Br)c(Br)[nH]3)o2)c1`, for which the MIC in the assay on Staphylococcus aureus amounted to 1.56 µg/mL (≈ 3.7 µM); against Klebsiella pneumoniae, 100 µg/mL (≈ 237 µM); in assay [1] it was 6.5 µg/mL (≈ 15.4 µM); with Candida albicans it was 12.5 µg/mL (≈ 29.7 µM); in the assay on Pseudomonas aeruginosa, 6.25 µg/mL (≈ 14.8 µM); in the assay with Escherichia coli, 1.56 µg/mL (≈ 3.7 µM).
Take `O=[N+]([O-])c1ccc(-c2nnc(-c3cc(Br)c(Br)[nH]3)o2)cc1`: the MIC worked out at 1.56 µg/mL (≈ 3.77 µM) in the assay on Staphylococcus aureus; 100 µg/mL (≈ 242 µM) in the assay on Klebsiella pneumoniae; 9 µg/mL (≈ 21.7 µM) in assay [1]; 1.56 µg/mL (≈ 3.77 µM) against Candida albicans; 6.25 µg/mL (≈ 15.1 µM) against Pseudomonas aeruginosa; 1.56 µg/mL (≈ 3.77 µM) in the assay on Escherichia coli.
For the compound `Brc1cc(-c2nnc(-c3cc(Br)c(Br)[nH]3)o2)[nH]c1Br`, the MIC was 1.56 µg/mL (≈ 3.02 µM) in the assay with Staphylococcus aureus; 100 µg/mL (≈ 194 µM) in the assay on Klebsiella pneumoniae; 3.5 µg/mL (≈ 6.79 µM) in assay [1]; 1.56 µg/mL (≈ 3.02 µM) against Candida albicans; 6.25 µg/mL (≈ 12.1 µM) against Pseudomonas aeruginosa; 1.56 µg/mL (≈ 3.02 µM) in the assay with Escherichia coli.
As to `Brc1cc(-c2nnc(-c3ccccc3)o2)[nH]c1Br`, the MIC in the assay with Staphylococcus aureus worked out at 6.25 µg/mL (≈ 16.9 µM); against Klebsiella pneumoniae, 100 µg/mL (≈ 271 µM); in assay [1] it was 98.7 µg/mL (≈ 267 µM); against Candida albicans, 12.5 µg/mL (≈ 33.9 µM); in the assay on Pseudomonas aeruginosa, 6.25 µg/mL (≈ 16.9 µM); in the assay on Escherichia coli, 12.5 µg/mL (≈ 33.9 µM).
As to `COc1cc(/C=C/c2nnc(-c3cc(Br)c(Br)[nH]3)o2)ccc1O`, the MIC against Staphylococcus aureus came out at 1.56 µg/mL (≈ 3.54 µM); in the assay with Klebsiella pneumoniae, 100 µg/mL (≈ 227 µM); in assay [1], 112 µg/mL (≈ 255 µM); with Candida albicans, 12.5 µg/mL (≈ 28.3 µM); against Pseudomonas aeruginosa, 12.5 µg/mL (≈ 28.3 µM); with Escherichia coli it was 12.5 µg/mL (≈ 28.3 µM).
Turning to `Brc1cc(-c2nnc(-c3ccncc3)o2)[nH]c1Br`, the MIC amounted to 1.56 µg/mL (≈ 4.22 µM) against Staphylococcus aureus; 100 µg/mL (≈ 270 µM) with Klebsiella pneumoniae; 3.5 µg/mL (≈ 9.46 µM) in assay [1]; 12.5 µg/mL (≈ 33.8 µM) against Candida albicans; 12.5 µg/mL (≈ 33.8 µM) in the assay on Pseudomonas aeruginosa; 12.5 µg/mL (≈ 33.8 µM) with Escherichia coli.
As to `Brc1cc(-c2nnc(/C=C/C3=COc4ccccc4C3)o2)[nH]c1Br`, the MIC in the assay with Staphylococcus aureus came to 1.56 µg/mL (≈ 3.47 µM); against Klebsiella pneumoniae, 100 µg/mL (≈ 223 µM); in assay [1], 2 µg/mL (≈ 4.45 µM); in the assay with Candida albicans it was 12.5 µg/mL (≈ 27.8 µM); with Pseudomonas aeruginosa, 12.5 µg/mL (≈ 27.8 µM); in the assay with Escherichia coli it was 3.12 µg/mL (≈ 6.96 µM).
Regarding `Sc1nnc(-c2cc(Br)c(Br)[nH]2)o1`, the MIC with Staphylococcus aureus was 12.5 µg/mL (≈ 38.5 µM); in the assay on Klebsiella pneumoniae, 100 µg/mL (≈ 308 µM); in assay [1], 54.5 µg/mL (≈ 168 µM); against Candida albicans it was 12.5 µg/mL (≈ 38.5 µM); against Pseudomonas aeruginosa it was 12.5 µg/mL (≈ 38.5 µM); in the assay on Escherichia coli, 12.5 µg/mL (≈ 38.5 µM).
Take `CSc1nnc(-c2cc(Br)c(Br)[nH]2)o1`: the MIC turned out to be 12.5 µg/mL (≈ 36.9 µM) against Staphylococcus aureus; 100 µg/mL (≈ 295 µM) against Klebsiella pneumoniae; 89.5 µg/mL (≈ 264 µM) in assay [1]; 12.5 µg/mL (≈ 36.9 µM) against Candida albicans; 25 µg/mL (≈ 73.7 µM) against Pseudomonas aeruginosa; 12.5 µg/mL (≈ 36.9 µM) in the assay on Escherichia coli.
Take `CCSc1nnc(-c2cc(Br)c(Br)[nH]2)o1`: the MIC in the assay on Staphylococcus aureus came to 12.5 µg/mL (≈ 35.4 µM); against Klebsiella pneumoniae, 100 µg/mL (≈ 283 µM); in assay [1] it was 118 µg/mL (≈ 334 µM); against Candida albicans, 12.5 µg/mL (≈ 35.4 µM); with Pseudomonas aeruginosa, 25 µg/mL (≈ 70.8 µM); in the assay with Escherichia coli, 12.5 µg/mL (≈ 35.4 µM).
With `Brc1cc(-c2nnc(Sc3ccccc3)o2)[nH]c1Br`, the MIC came to 12.5 µg/mL (≈ 31.2 µM) against Staphylococcus aureus; 100 µg/mL (≈ 249 µM) with Klebsiella pneumoniae; 23.5 µg/mL (≈ 58.6 µM) in assay [1]; 6.25 µg/mL (≈ 15.6 µM) against Candida albicans; 25 µg/mL (≈ 62.3 µM) against Pseudomonas aeruginosa; 12.5 µg/mL (≈ 31.2 µM) with Escherichia coli.
On to `O=C(CSc1nnc(-c2cc(Br)c(Br)[nH]2)o1)c1ccccc1`, for which the minimal inhibitory concentration (MIC) against Staphylococcus aureus stood at 12.5 µg/mL (≈ 28.2 µM); with Klebsiella pneumoniae it was 100 µg/mL (≈ 226 µM); in assay [1], 1.5 µg/mL (≈ 3.39 µM); in the assay on Candida albicans, 1.56 µg/mL (≈ 3.52 µM); against Pseudomonas aeruginosa, 12.5 µg/mL (≈ 28.2 µM); against Escherichia coli it was 3.12 µg/mL (≈ 7.05 µM).
Regarding `O=C(Cc1ccccc1)c1nnc(-c2cc(Br)c(Br)[nH]2)o1`, the minimum inhibitory concentration (MIC) against Staphylococcus aureus is 3.12 µg/mL (≈ 7.6 µM); against Klebsiella pneumoniae it was 100 µg/mL (≈ 243 µM); in assay [1] it was 146 µg/mL (≈ 355 µM); in the assay on Candida albicans, 12.5 µg/mL (≈ 30.4 µM); in the assay on Pseudomonas aeruginosa, 12.5 µg/mL (≈ 30.4 µM); in the assay with Escherichia coli, 3.12 µg/mL (≈ 7.6 µM).
For `Nc1ccc(-c2nnc(-c3cc(Br)c(Br)[nH]3)o2)cc1`, the MIC with Staphylococcus aureus came out at 3.12 µg/mL (≈ 8.14 µM); in the assay on Klebsiella pneumoniae, 100 µg/mL (≈ 260 µM); in assay [1], 16.5 µg/mL (≈ 43 µM); against Candida albicans it was 12.5 µg/mL (≈ 32.5 µM); against Pseudomonas aeruginosa it was 6.25 µg/mL (≈ 16.3 µM); against Escherichia coli, 1.56 µg/mL (≈ 4.06 µM).
Regarding `Clc1ccc(-c2nnc(-c3cc(Br)c(Br)[nH]3)o2)cc1`, the MIC stood at 1.56 µg/mL (≈ 3.87 µM) against Staphylococcus aureus; 100 µg/mL (≈ 248 µM) with Klebsiella pneumoniae; 9.5 µg/mL (≈ 23.5 µM) in assay [1]; 12.5 µg/mL (≈ 31 µM) against Candida albicans; 6.25 µg/mL (≈ 15.5 µM) with Pseudomonas aeruginosa; 1.56 µg/mL (≈ 3.87 µM) against Escherichia coli.
Take `COc1ccc(-c2nnc(-c3cc(Br)c(Br)[nH]3)o2)cc1`: the minimum inhibitory concentration (MIC) was 3.12 µg/mL (≈ 7.83 µM) in the assay on Staphylococcus aureus; 100 µg/mL (≈ 251 µM) against Klebsiella pneumoniae; 56.5 µg/mL (≈ 142 µM) in assay [1]; 12.5 µg/mL (≈ 31.3 µM) against Candida albicans; 6.25 µg/mL (≈ 15.7 µM) against Pseudomonas aeruginosa; 3.12 µg/mL (≈ 7.83 µM) against Escherichia coli.
For `Clc1ccc(-c2nnc(-c3cc(Br)c(Br)[nH]3)o2)c(Cl)c1`, the MIC against Staphylococcus aureus turned out to be 6.25 µg/mL (≈ 14.3 µM); in the assay with Klebsiella pneumoniae, 100 µg/mL (≈ 228 µM); in assay [1], 1.6 µg/mL (≈ 3.65 µM); with Candida albicans it was 12.5 µg/mL (≈ 28.5 µM); with Pseudomonas aeruginosa it was 6.25 µg/mL (≈ 14.3 µM); against Escherichia coli, 12.5 µg/mL (≈ 28.5 µM).
The compound `C[C@@H]1[C@H](O)[C@@H](C)/C=C/C=C/C=C/C=C/C=C/C=C/C=C/[C@H](O[C@@H]2O[C@H](C)[C@@H](O)[C@H](N)[C@@H]2O)C[C@@H]2O[C@](O)(C[C@@H](O)C[C@@H](O)[C@H](O)CC[C@@H](O)C[C@@H](O)CC(=O)O[C@H]1C)C[C@H](O)[C@H]2C(=O)O` [AMPHOTERICIN B] came in with an MIC in the assay with Candida albicans of 1.56 µg/mL (≈ 1.69 µM).
Turning to `O=C(O)c1cn(C2CC2)c2cc(N3CCNCC3)c(F)cc2c1=O` [CIPROFLOXACIN], the MIC in the assay with Staphylococcus aureus was 1.56 µg/mL (≈ 4.71 µM); in the assay with Klebsiella pneumoniae it was 1.56 µg/mL (≈ 4.71 µM); in the assay with Pseudomonas aeruginosa it was 3.12 µg/mL (≈ 9.43 µM).
Compound `NNC(=O)c1ccncc1` [ISONIAZID] yielded an MIC in assay [1] of 0.4 µg/mL (≈ 2.92 µM).

The term MIC denotes the smallest concentration in the dilution series that meets the test's criterion for growth inhibition. Higher therefore signals a less susceptible organism.

For the origin of these results see ChEMBL document CHEMBL2150987, “Synthesis and evaluation of novel 1,3,4-oxadiazole derivatives of marine bromopyrrole alkaloids as antimicrobial agent” (2012).
